This note sets out measurements from ChEMBL document CHEMBL1128270 (J Med Chem, 1995).

For test [1], the system named is Dopamine D2 receptor and serotonin 1a receptor (Rattus norvegicus). In words: Selectivity as the ratio of IC50 value against D-2 receptor to that of 5-hydroxytryptamine 1A receptor.
Test [2] concerns the target T1, Adrenergic receptor alpha-1 (Rattus norvegicus, UniProt P15823+P23944+P43140).
T1 sequence (P15823 whole entry): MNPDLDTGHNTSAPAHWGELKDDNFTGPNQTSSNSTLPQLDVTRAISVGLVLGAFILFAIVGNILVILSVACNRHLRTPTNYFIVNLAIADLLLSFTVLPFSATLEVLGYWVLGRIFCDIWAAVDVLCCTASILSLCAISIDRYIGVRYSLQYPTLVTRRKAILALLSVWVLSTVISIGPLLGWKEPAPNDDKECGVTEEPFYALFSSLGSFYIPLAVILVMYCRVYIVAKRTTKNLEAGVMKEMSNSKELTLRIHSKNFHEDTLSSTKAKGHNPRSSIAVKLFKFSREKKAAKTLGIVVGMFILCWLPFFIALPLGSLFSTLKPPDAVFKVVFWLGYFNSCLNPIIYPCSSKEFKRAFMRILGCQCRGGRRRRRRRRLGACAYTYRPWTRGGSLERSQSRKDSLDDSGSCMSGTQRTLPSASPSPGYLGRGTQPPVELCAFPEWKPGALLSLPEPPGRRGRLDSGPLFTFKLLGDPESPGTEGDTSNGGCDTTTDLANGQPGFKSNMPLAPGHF
T1 sequence (P23944 whole entry): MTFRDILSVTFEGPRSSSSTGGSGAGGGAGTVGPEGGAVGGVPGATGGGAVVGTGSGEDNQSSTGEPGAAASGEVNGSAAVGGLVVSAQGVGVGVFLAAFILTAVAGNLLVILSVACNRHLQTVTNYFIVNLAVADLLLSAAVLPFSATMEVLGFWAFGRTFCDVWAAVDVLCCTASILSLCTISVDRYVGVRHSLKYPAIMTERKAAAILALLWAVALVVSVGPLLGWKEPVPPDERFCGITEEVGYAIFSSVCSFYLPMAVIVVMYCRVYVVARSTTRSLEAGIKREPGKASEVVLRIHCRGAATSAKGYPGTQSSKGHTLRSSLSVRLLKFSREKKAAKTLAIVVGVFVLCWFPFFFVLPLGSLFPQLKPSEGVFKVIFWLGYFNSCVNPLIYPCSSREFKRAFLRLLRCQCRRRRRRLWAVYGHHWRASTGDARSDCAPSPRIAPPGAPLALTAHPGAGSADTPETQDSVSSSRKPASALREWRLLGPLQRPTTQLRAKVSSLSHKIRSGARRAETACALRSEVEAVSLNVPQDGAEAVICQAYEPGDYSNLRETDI
T1 sequence (P43140 whole entry): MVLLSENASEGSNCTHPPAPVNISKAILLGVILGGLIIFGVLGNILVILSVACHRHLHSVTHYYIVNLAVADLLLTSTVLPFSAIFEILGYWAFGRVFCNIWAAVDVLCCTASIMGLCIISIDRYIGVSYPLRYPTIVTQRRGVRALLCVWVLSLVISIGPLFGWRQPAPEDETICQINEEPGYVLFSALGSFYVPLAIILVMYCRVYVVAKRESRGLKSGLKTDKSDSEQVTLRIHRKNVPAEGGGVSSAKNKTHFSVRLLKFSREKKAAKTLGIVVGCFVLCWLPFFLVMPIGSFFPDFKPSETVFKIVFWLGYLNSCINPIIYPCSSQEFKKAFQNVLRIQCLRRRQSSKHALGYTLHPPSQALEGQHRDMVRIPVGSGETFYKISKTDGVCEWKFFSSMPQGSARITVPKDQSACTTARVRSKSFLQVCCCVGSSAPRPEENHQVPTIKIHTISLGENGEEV
In words: In vitro binding affinity measured on alpha-1 adrenergic receptor using [3H]prazosin as radioligand. The class given is protein assay.

The target of test [3] is T2, D(2) dopamine receptor (Rattus norvegicus, UniProt P61169). In words: The compound was evaluated for the binding affinity towards Dopamine receptor D2 binding site using [3H]spiroperidol. Summed up: (§1)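 IC50 came from 7–9 drug concentrations in triplicate, over 2–4 independent experiments, analysed with EBDA. Specific binding exceeded 75% of total.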
The target in test [4] is T3, 5-hydroxytryptamine receptor 1A (Rattus norvegicus, UniProt P19327).
T3 sequence (P19327 whole entry): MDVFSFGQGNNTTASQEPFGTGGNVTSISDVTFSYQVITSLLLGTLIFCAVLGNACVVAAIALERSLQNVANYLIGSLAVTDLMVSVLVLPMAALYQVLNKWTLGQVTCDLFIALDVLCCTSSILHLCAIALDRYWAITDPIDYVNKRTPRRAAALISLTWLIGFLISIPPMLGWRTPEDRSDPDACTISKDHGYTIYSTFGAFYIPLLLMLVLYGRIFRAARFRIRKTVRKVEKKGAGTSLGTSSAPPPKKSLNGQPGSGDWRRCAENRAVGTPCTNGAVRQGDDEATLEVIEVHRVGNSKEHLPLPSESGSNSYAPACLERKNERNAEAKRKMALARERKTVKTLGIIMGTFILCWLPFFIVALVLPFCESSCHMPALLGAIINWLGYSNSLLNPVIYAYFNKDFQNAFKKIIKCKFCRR
The test is described as follows: In vitro binding affinity measured on serotonin 5-hydroxytryptamine 1A receptor using [3H]8-OH-DPAT as radioligand.

Test [5] in a line: Selectivity as the ratio of IC50 value against alpha-1 receptor to that of 5-hydroxytryptamine 1A receptor. Summed up: (§2)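 Ratio of the α1 IC50 to the 5-HT1A IC50 ([3H]-8-OH-DPAT, rat cortex). For α1, male Sprague-Dawley rat cortex membranes were prepared in 50 mM Tris-HCl pH 7.7 with 10 μM pargyline and 0.1% ascorbate.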
The species named for test [6] is Cavia porcellus. In words: Selectivity as the ratio of IC50 value against sigma receptor to that of 5-HT1A receptor. Summed up: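 Ratio of the σ IC50 to the 5-HT1A IC50. For σ, a P2 membrane fraction was prepared from whole male guinea pig brain without cerebellum in 50 mM Tris-HCl pH 7.4. [3H]DTG was 0.90 nM final, incubated 90 min at 25 °C, then filtered and counted. IC50 values came from 7–9 concentrations in triplicate (EBDA).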

The target of test [7] is Serotonin 1a (5-HT1a) receptor/Adrenergic receptor alpha-1 (Rattus norvegicus) (UniProt P15823+P23944+P43140+P19327). The test is described as follows: Selectivity ratio of IC50 value against alpha-1 receptor to that of 5-HT1A receptor. The format is protein assay. Summed up: as §2
Test [8] concerns the target Serotonin 2 (5-HT2) receptor (Rattus norvegicus, UniProt P30994+P08909+P14842). In words: In vitro binding affinity measured on serotonin 5-hydroxytryptamine 2 receptor using [3H]ketanserin as radioligand. The format is protein assay.
Test [9] can be described thus: Selectivity ratio of IC50 value against D-2 receptor to that of 5-HT1A receptor. Summed up:
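Ratio of the D-2 IC50 to the 5-HT1A IC50. […] Each IC50 came from 7–9 concentrations in triplicate over 2–4 experiments (EBDA).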

For test [10], the target named is T2, D(2) dopamine receptor. In words: In vitro binding affinity measured on dopamine receptor D2 using [3H]spiroperidol as radioligand. Summed up:
as §1

pIC50: −log10 of the molar value.

T2 sequence (P61169 whole entry): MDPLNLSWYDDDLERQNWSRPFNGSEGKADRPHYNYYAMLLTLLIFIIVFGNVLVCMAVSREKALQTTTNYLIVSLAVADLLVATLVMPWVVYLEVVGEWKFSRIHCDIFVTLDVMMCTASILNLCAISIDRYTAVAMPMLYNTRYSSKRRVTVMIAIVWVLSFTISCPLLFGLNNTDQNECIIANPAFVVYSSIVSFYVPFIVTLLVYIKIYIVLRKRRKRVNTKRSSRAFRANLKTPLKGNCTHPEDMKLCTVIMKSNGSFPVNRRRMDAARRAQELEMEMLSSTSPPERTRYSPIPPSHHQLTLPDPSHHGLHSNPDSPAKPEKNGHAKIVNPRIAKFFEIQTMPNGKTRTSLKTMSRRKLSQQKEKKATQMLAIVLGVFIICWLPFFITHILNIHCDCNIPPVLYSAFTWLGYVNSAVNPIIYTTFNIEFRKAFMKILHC

A word on the IC50: it is the concentration at which inhibition is half-maximal. A lower IC50 goes with greater potency. In general, pIC50 refers to −log10 of the IC50, conventionally taken in molar units. A higher pIC50 goes with a low IC50. Take `COc1ccc2c(c1)C(NCCN1CCN(c3ccccc3OC)CC1)CCC2` (stereo not given): the Selectivity was 30 in test [1] and 49 in test [5]. The compound further registered a 50% inhibitory concentration (IC50) in [2] of 1960 nM. For the same compound, the pIC50 in [3] is 5.92; in [4] it was 7.39.
Take `COc1ccc2c(c1)C(CCCN1CCN(c3ccccn3)CC1)CCC2` (stereo not given): the Selectivity in [6] was determined as 37; in test [7] it was 77; in [9], 97. The IC50 in [2] turned out to be 261 nM; in [8], 288 nM. The pIC50 in [4] was 8.47; in test [10] it was 6.48.
As for `COc1ccccc1N1CCN(CC/C=C2\CCCc3ccccc32)CC1`, the Selectivity in test [6] was found to be 30; in test [7], 2; in [9], 6.9. Besides, the IC50 is reported as 3.6 nM in [2] and 147 nM in test [8]. Also, the pIC50 in test [4] was 8.74; in test [10], 7.90.
Regarding `COc1ccc2c(c1)C(CCCN1CCN(c3ccccn3)CC1)=CCC2`, the Selectivity in test [6] came out at 3.9; in test [7], 2.4; in [9] it was 12. Also, the concentration for half-maximal inhibition (IC50) came to 152 nM in [2] and 146 nM in [8]. Moreover, the negative-log IC50 (pIC50) was 7.20 in test [4] and 6.11 in [10].
`COc1ccc2c(c1)C(CCCN1CCN(c3ccccc3OC)CC1)=CCC2`: the Selectivity came to 114 in test [6], 12 in test [7] and 45 in test [9]. The IC50 in [2] is listed as 24.5 nM; in test [8], 391 nM. Moreover, the figures for the pIC50 in test [4] and in [10] were 8.70 and 7.04, respectively.
`COc1ccc2c(c1)C(CCCN1CCN(c3cccc(C(F)(F)F)c3)CC1)CCC2` (stereo not given): the Selectivity stood at 0.99 in [6], 33 in test [7] and 15 in test [9]. In addition, the figures for the IC50 in test [2] and in test [8] were 2930 nM and 391 nM, respectively. The negative logarithm of the IC50 (pIC50) was 7.05 in [4] and 5.88 in [10].
